From ChEMBL document CHEMBL4043094, “Azobenzene-containing photoswitchable proteasome inhibitors with selective activity and cellular toxicity” (Bioorg Med Chem, 2017) come the findings set out here.

A short description of series [1]: Inhibition of chymotrypsin-like activity of 20S proteasome in rabbit 20S proteasome pre-incubated for 10 mins before Suc-Leu-Leu-Val-Tyr-AMC substrate addition and measured after 2 hrs by fluorescence assay. Also on record: species or system Oryctolagus cuniculus. An outline of the steps:
(§1)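 IC50 (nM) was determined for each compound twice: in its non-irradiated form and again after light irradiation.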

A short description of series [2]: Inhibition of caspase-like activity of 20S proteasome in rabbit 20S proteasome pre-incubated for 10 mins before Suc-Leu-Leu-Val-Tyr-AMC substrate addition and measured after 2 hrs by fluorescence assay. Also on record: species or system Oryctolagus cuniculus. In a few lines:
as §1

The subject of series [3] is MDA-MB-468. Nature of the series: Cytotoxicity against human MDA-MB-468 cells incubated for 48 hrs by 7AAD dye based flow cytometry. It is filed as functional. The conditions noted are these: MDA-MB-468, 48 h, read-out: LD50 (the source's name). In a few lines: (§2)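 Apoptosis dose-response over 48 h treatment. Each inhibitor was tested in two forms: the thermally adapted trans state and the cis photostationary state.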
(A flow cytometer gives signals particle by particle.)

The test system of series [4] is MCF-10A. The experiment in a line: Cytotoxicity against human MCF10A cells at 5000 nM incubated for 48 hrs by 7AAD dye based flow cytometry. It is filed as cell-based. Conditions: 5 µM.
In series [5] the test system is HCT-116. The experiment in a line: Cytotoxicity against human HCT116 cells incubated for 48 hrs by 7AAD dye based flow cytometry. Format: functional. The conditions noted are these: HCT-116, 48 h, read-out: LD50 (the source's name). In a few lines:
as §2

A short description of series [6]: Cytotoxicity against human MCF10A cells incubated for 48 hrs by 7AAD dye based flow cytometry. It is filed as cell-based, MCF-10A. The conditions noted are these: read-out: LD50.
Series [7] is described as follows: Stability in DMSO. It is filed as physicochemical.

By IC50 is commonly meant the concentration that gives 50% inhibition. Lower therefore signals inhibition by little substance. Turning to `CC(C)C[C@H](NC(=O)[C@H](Cc1ccc(/N=N/c2ccccc2)cc1)NC(=O)OC(C)(C)C)B1OC2C[C@@H]3C[C@@H](C3(C)C)[C@]2(C)O1` (stereo not given in full), the 50% inhibitory concentration (IC50) in series [1] is 0.01 µM; in series [2], 0.107 µM.

Take `Cc1cc(C)cc(/N=N\c2cccc(C(=O)N[C@H](C(=O)N[C@@H](CC(C)C)B3OC4C[C@@H]5C[C@@H](C5(C)C)[C@]4(C)O3)[C@@H](C)O)c2)c1` (stereo not given in full): the IC50 in series [1] is 0.249 µM; in series [2], 1.63 µM.

Consider `Cc1cc(C)cc(/N=N\c2ccc(C[C@H](NC(=O)OC(C)(C)C)C(=O)N[C@@H](CC(C)C)B3OC4C[C@@H]5C[C@@H](C5(C)C)[C@]4(C)O3)cc2)c1` (stereo not given in full), for which the values for the IC50 in series [1] and in series [2] were 0.041 µM and 0.214 µM, respectively.

Take `Cc1cc(C)cc(/N=N/c2ccc(C[C@H](NC(=O)OC(C)(C)C)C(=O)N[C@@H](CC(C)C)B3OC4C[C@@H]5C[C@@H](C5(C)C)[C@]4(C)O3)cc2)c1` (stereo not given in full): the results for the IC50 in series [1] and in series [2] were 0.053 µM and 0.211 µM, respectively.

On to `CC(C)C[C@H](NC(=O)[C@@H](NC(=O)c1cccc(/N=N/c2ccc(-c3ccccc3)cc2)c1)[C@@H](C)O)B1OC2C[C@@H]3C[C@@H](C3(C)C)[C@]2(C)O1` (stereo not given in full), for which the results for the IC50 in series [1] and in series [2] were 0.022 µM and 0.498 µM, respectively.

As to `CC(C)C[C@H](NC(=O)[C@@H](NC(=O)c1cccc(-c2ccccc2)n1)[C@@H](C)O)B(O)O` [DELANZOMIB], the values for the IC50 in series [1] and in series [2] were 0.01 µM and 0.059 µM, respectively.

In the case of `CC(C)C[C@H](NC(=O)[C@H](Cc1ccc(/N=N\c2ccccc2)cc1)NC(=O)OC(C)(C)C)B1OC2C[C@@H]3C[C@@H](C3(C)C)[C@]2(C)O1` (stereo not given in full), the IC50 in series [1] came out at 0.012 µM; in series [2] it was 0.11 µM.

`CC(C)C[C@H](NC(=O)[C@@H](NC(=O)c1cccc(/N=N\c2ccccc2)c1)[C@@H](C)O)B1OC2C[C@@H]3C[C@@H](C3(C)C)[C@]2(C)O1` (stereo not given in full): the concentration for half-maximal inhibition (IC50) was 0.084 µM in series [1] and 0.759 µM in series [2].

Consider `CC(C)C[C@H](NC(=O)[C@H](Cc1ccccc1)NC(=O)c1cnccn1)B(O)O` [BORTEZOMIB], for which the IC50 in series [1] was 0.005 µM; in series [2] it was 0.076 µM.

Take `CC(C)C[C@H](NC(=O)[C@H](Cc1ccc(/N=N/c2ccc(-c3ccccc3)cc2)cc1)NC(=O)OC(C)(C)C)B1OC2C[C@@H]3C[C@@H](C3(C)C)[C@]2(C)O1` (stereo not given in full): the IC50 in series [1] amounted to 0.011 µM; in series [2], 0.46 µM. For the same compound, the CC50 in series [3] came out at 0.246 µM; in series [5] it was 1.03 µM. Moreover, the Activity result in series [4] is listed as “Non-Toxic”.

Take `CC(C)C[C@H](NC(=O)[C@@H](NC(=O)c1cccc(/N=N\c2ccc(-c3ccccc3)cc2)c1)[C@@H](C)O)B1OC2C[C@@H]3C[C@@H](C3(C)C)[C@]2(C)O1` (stereo not given in full): the IC50 in series [1] is 0.029 µM; in series [2], 0.727 µM.

With `CC(C)C[C@H](NC(=O)[C@H](Cc1ccc(/N=N\c2ccc(-c3ccccc3)cc2)cc1)NC(=O)OC(C)(C)C)B1OC2C[C@@H]3C[C@@H](C3(C)C)[C@]2(C)O1` (stereo not given in full), the CC50 at 48 h in series [6] is 0.683 µM. For the same compound, the Stability in series [7] was over 48 h. In addition, the values for the IC50 in series [1] and in series [2] were 0.054 µM and 0.303 µM, respectively. Moreover, the CC50 in series [3] came to 0.144 µM; in series [5], 0.212 µM.

For `Cc1cc(C)cc(/N=N/c2cccc(C(=O)N[C@H](C(=O)N[C@@H](CC(C)C)B3OC4C[C@@H]5C[C@@H](C5(C)C)[C@]4(C)O3)[C@@H](C)O)c2)c1` (stereo not given in full), the figures for the IC50 in series [1] and in series [2] were 0.055 µM and 1.62 µM, respectively.

`CC(C)C[C@H](NC(=O)[C@@H](NC(=O)c1cccc(/N=N/c2ccccc2)c1)[C@@H](C)O)B1OC2C[C@@H]3C[C@@H](C3(C)C)[C@]2(C)O1` (stereo not given in full): the IC50 in series [1] was found to be 0.017 µM; in series [2] it was 0.868 µM.
